ERp5 block: inhibitors of ERp5-driven insulin aggregation, primary screen, biochemical, turbidity, absorbance 650 nm, single point. Protein disulfide-isomerase A6 (Homo sapiens), Q15084. 90 min. inhibition, % at 9.99 µM. actives 0.05% (n = 350,000);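 active means mean replicate inhibition above about 25%, with every replicate also reaching it, limit read from the data, passing the limit was not always enough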
Target sequence (Q15084 whole entry, looked up): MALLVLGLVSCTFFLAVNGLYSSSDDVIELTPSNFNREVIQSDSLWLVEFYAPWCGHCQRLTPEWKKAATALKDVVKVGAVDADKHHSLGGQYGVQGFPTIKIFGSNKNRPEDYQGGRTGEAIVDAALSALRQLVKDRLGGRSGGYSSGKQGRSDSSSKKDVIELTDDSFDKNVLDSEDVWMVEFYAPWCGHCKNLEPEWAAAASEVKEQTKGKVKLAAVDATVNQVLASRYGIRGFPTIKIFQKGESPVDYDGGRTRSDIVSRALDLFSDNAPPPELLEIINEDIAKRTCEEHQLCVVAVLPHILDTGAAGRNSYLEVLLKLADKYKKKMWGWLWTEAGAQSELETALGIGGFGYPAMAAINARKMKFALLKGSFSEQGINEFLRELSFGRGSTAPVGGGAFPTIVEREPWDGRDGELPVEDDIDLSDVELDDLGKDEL
SIRT5 inh: SIRT5 desuccinylase inhibitors, primary screen, biochemical, fluorescence imaging, single point, set 5; Purified SirT5, succinyl-peptide AMC, trypsin-coupled fluorescence; inhibition, % at 15 µM; actives 1.1% (n = 330,000); in the data active means inhibition above about 15%
GSIS activator: GLuc luminescence reporter in INS-1E cells, primary screen for activators of glucose-dependent secretion of insulin | INS-1E GLuc reporter insulin secretion, 2-3 h | activation, % at 16.6 µM | actives 0.61% (n = 370,000) | AID 743287, 2014;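 active means lowest replicate activation of at least 40%, so every replicate reaches that level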;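 further: 0% = median of neutral control wells and 100% = median of IBMX positive control wells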
PDI inh: inhibitors of human PDI, primary screen, biochemical, turbidity, single point, plate reader | Protein disulfide-isomerase (Homo sapiens), P07237 | PDI insulin aggregation turbidity, A650, 90 min | inhibition, % at 10 µM | actives 0.052% (n = 350,000);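 active means mean inhibition across replicates of 30% or more, whatever share of single replicates reach that level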
S100A4 MyoIIA: inhibitors of S100A4-myosin IIA peptide binding, primary screen, biochemical, fluorescence polarization, TAMRA-MyoIIA peptide; inhibition, % at 10.7 µM; Protein S100-A4 (Homo sapiens), P26447; actives 0.14% (n = 360,000);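 active means mean inhibition of at least 70% across replicates, with every replicate also reaching that level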
Target sequence (P26447 whole entry, looked up): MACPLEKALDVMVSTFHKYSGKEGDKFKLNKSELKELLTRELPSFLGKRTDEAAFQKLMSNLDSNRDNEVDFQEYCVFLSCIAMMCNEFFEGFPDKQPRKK
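System – human S100A4 monomer protein, biochemical binding assay · Buffer or medium – Calcium-containing HEPES buffer, pH 7.2 · Timing – 5 min between mix addition and reading · Also added – TAMRA-labelled myosin IIA heavy-chain peptide probe, 5 nM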
* marks the source's active call; other numbers are inactive results; / = not tested or not shown; ! = a repeat was not active. The list is not random: actives were taken first. Their share in the collection is about 1.5%.

SMILES	ERp5 block	SIRT5 inh	GSIS activator	PDI inh	S100A4 MyoIIA
C[C@@H]1CN([C@@H](C)CO)C(=O)Cc2cc(NC(=O)Nc3cccc4ccccc34)ccc2O[C@H]1CN(C)C(=O)Nc1ccc2c(c1)OCO2	-11	2	-18	/	3
CCCCCCCCN1C(=O)[C@H](CC(=O)NCc2cccc3ccccc23)C[C@@]2(C(=O)OCC)CCC=C12	-3	16*	34	/	-7
CC1=C(C#N)c2nc(N)c(C#N)c(C)c2/C1=C\c1ccc(-c2ccccc2C(=O)O)o1	0	25*	-15	15	-3
COCC#Cc1ccc2c(c1)O[C@@H](CN(C)S(=O)(=O)c1cccc(F)c1)[C@H](C)CN([C@H](C)CO)S2(=O)=O	0	2	-12	/	5
CO[C@@H]1CN(C)C(=O)c2ccc(NC(=O)c3nc4ccccc4s3)cc2OC[C@@H](C)NC[C@H]1C	-4	-1	-19	/	/
COc1ccc(/C(C)=N/Nc2nc3ccccc3n3cnnc23)cc1OC	2	3	44*	/	2
COc1ccc(CCNC(=O)COC(=O)CSc2ccc(C(N)=O)cc2[N+](=O)[O-])cc1OC	/	-1	46*	8	1
COc1ccc(NC(=O)N[C@H]2CC[C@@H](CCn3cc(-c4ccc(OC)cc4)nn3)O[C@@H]2CO)cc1	-1	0	-7	/	-2
CCOC(=O)C1C(c2cccnc2)NC(=O)NC1(O)C(F)(F)F (stereo not drawn)	-3	-3	9	2	0
C=CCNC(=O)CC1C(=O)NCCN1Cc1c(F)cccc1Cl (stereo not drawn)	6	32*	16	4	-7
Cc1cccc(-c2ccc([C@@H]3[C@@H](CO)N4CCCCN(S(=O)(=O)c5cccc(C)c5)C[C@H]34)cc2)c1	2	8	113	/	4
c1ccc(C[C@H]2CN=C(Nc3ccccc3)N2CC2CCCC2)cc1	2	21*	-1	/	-2
CCCC#Cc1cnc2c(c1)C(=O)N([C@@H](C)CO)C[C@@H](C)[C@@H](CN(C)C(=O)c1ccc3c(c1)OCO3)O2	-1	1	-15	/	-11
COc1ccc(S(=O)(=O)N(C)C[C@@H]2OCCCC[C@H](C)Oc3ccc(NS(=O)(=O)c4ccc(C)cc4)cc3C(=O)N([C@@H](C)CO)C[C@@H]2C)cc1	-2	20*	-13	/	-5
C[C@@H]1CN([C@@H](C)CO)C(=O)c2cc(NC(=O)Cc3cn(C)c4ccccc34)ccc2O[C@@H]1CN(C)Cc1ccc(C(=O)Nc2ccccc2N)cc1	-6	/	5	/	4
COc1cc2c(cc1OC)C(CSc1ccccc1C(=O)O)=NC(C)(C)C2	-10	0	41*	-2	-14
C[C@@H]1CN([C@H](C)CO)C(=O)c2cc(NC(=O)c3ccccc3)ccc2O[C@@H](C)CCCCO[C@@H]1CN(C)C(=O)C1CCCCC1	5	-5	-29	/	-22
Cc1[nH]c2ccccc2c1/C=N/NC(=O)CNC(=O)COc1ccccc1	-5	113*	-14	6	9
C[C@@H]1CCCCO[C@H](CN(C)C(=O)C2CCCCC2)[C@H](C)CN([C@H](C)CO)C(=O)c2cc(NC(=O)c3ccncc3)ccc2O1	4	1	6	/	-8
CC(C)NC(=O)N(C)C[C@H]1Oc2c(NC(=O)C3CC3)cccc2C(=O)N([C@@H](C)CO)C[C@@H]1C	-1	/	11	/	4
CCOC(=O)c1c(N)c(C#N)c2n1CCCCC2	/	/	/	-4	/
CCN(CC)S(=O)(=O)c1ccc(C)c(NC(=O)CSc2ncc(C(F)(F)F)cc2Cl)c1	/	/	169*	13	/
CCC(=O)Nc1ccc2c(c1)C(=O)N(C)C[C@H](OC)[C@@H](C)CN(Cc1cncnc1)[C@H](C)CO2	/	/	-6	/	/
O=C(Oc1ccc2c(c1)OCO2)c1cc2c(s1)CCC2	/	/	46*	8	/
Cc1ccc(S(=O)(=O)Nc2cccc3c2O[C@@H](CN(C)Cc2ccc(Cl)c(Cl)c2)[C@@H](C)CN([C@@H](C)CO)C3=O)cc1	/	/	-10	/	/
SMILES	ERp5 block	SIRT5 inh	GSIS activator	PDI inh	S100A4 MyoIIA
CCCNC(=O)N[C@@H]1CC[C@H](CCNS(=O)(=O)c2cccc(F)c2)O[C@H]1CO	-5	-1	-12	/	-6
OCc1nnc2c3ccccc3c(-c3ccccc3)nn12	1	-1	41*	4	0
CCOc1ccc(C(=O)Nc2cc(NC(=O)c3ccc(OCC)c(Cl)c3)cc(C(=O)O)c2)cc1Cl	5	15*	8	-1	36
C[C@@H]1CN([C@H](C)CO)C(=O)Cc2cc(NC(=O)Nc3cccc4ccccc34)ccc2O[C@@H]1CN(C)S(=O)(=O)c1ccccc1	7	2	8	/	-11
CS(=O)(=O)c1ccc(S(=O)CC(=O)OCc2ccccc2)c([N+](=O)[O-])c1 (stereo not drawn)	-3	-1	81*	-4	-2
COc1cccc(CC(=O)NNC(=O)CN(C)S(=O)(=O)c2ccc(C)cc2)c1	27*	-2	25	5	-5
C[C@H](CO)N1C[C@H](C)[C@@H](CN(C)C(=O)C2CCCCC2)Oc2ncc(C#Cc3cccc(F)c3)cc2C1=O	6	1	-20	/	3
CC(C)(C)c1ccc(C#C[C@@H]2C=C[C@@H](O)[C@@H](CO)O2)cc1	-1	/	/	/	-6
Cc1noc(C)c1NC(=O)N(C)C[C@H]1OCc2cn(nn2)CCCC(=O)N([C@@H](C)CO)C[C@@H]1C	-7	16*!	12	8	-1
COc1ccccc1CCn1cnc(-c2ccccc2OC)c1CC(C)C	-19	/	65*	/	1
N[C@@H](Cc1cc(I)c(O)c(I)c1)C(=O)O	-2	33*	-12	-16	-1
O=C(c1ccccc1)N(C(=O)c1ccccc1)N1CCCC1	-4	/	45*	2	15
Cc1ccccc1C(=O)Nc1ccc2nc3n(c(=O)c2c1)CCCC3	1	-2	31	5	-4
COc1ccc([Si](C)(C)[C@H]2[C@H](CCn3cc([C@H](O)c4ccccc4)nn3)O[C@@]3(C(=O)N(Cc4cccc(N5CCC5=O)c4)c4ccccc43)[C@@H]2C)cc1	-6	5	/	/	12
O=C(COC(=O)Cc1cccc(F)c1)NCCc1ccccc1	4	5	/	-4	-2
O=C(C[C@H]1CC[C@H]2[C@@H](COC[C@@H](O)CN2CCc2ccccc2)O1)NCCCN1CCOCC1	0	3	9	/	0
Cc1ccc(-c2ccc(C3[C@@H]4CN(S(=O)(=O)c5cccc(C)c5)C[C@H]3N4)cc2)cc1 (stereo partly drawn)	-3	28*	/	/	11
CCOc1ccc(/C=C/C(=O)Nc2ccc(C(N)=O)cc2)cc1OC	/	/	16	-4	/
COc1ccc([Si](C)(C)[C@@H]2[C@@H](CCO)O[C@]3(C(=O)N4c5c(cc(OC)cc53)C(C)=CC4(C)C)[C@H]2C)cc1	6	15*	/	/	7
COc1ccccc1-c1ccc2c(c1)O[C@@H](CN(C)S(=O)(=O)c1ccccc1)[C@H](C)CN([C@@H](C)CO)S2(=O)=O	-3	20*	-3	/	3
O=C(C[C@H]1C[C@@H]2c3cc(NS(=O)(=O)c4ccc(F)cc4)ccc3O[C@@H]2[C@@H](CO)O1)NCc1ccccc1	3	4	-11	/	-30
CC[C@@H](C)C(NC(=O)OC(C)(C)C)c1cn([C@@H](CCCCNC(=O)OC(C)(C)C)C(=O)N2CCN(C(=O)OC(C)(C)C)CC2)nn1 (stereo partly drawn)	-3	16*	/	-1	-5
COCC(=O)N(C)C[C@H]1Oc2ncc(C#Cc3ccccc3)cc2C(=O)N([C@H](C)CO)C[C@@H]1C	-4	1	-6	/	4
